Results published in ChEMBL document CHEMBL1139526, “Synthesis, antiviral activity, and mechanism of drug resistance of D- and L-2',3'-didehydro-2',3'-dideoxy-2'-fluorocarbocyclic nucleosides” (J Med Chem, 2005).

Legend:
PBMC [1] = experiment: In vitro effective concentration against HIV-1 in human peripheral blood mononuclear cells; format: functional, cell-based
In short: (§1)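 HIV-1 LAI was the reference virus. Human PBM cells were infected in bulk for 1 h at 100 TCID50/1 × 10⁷ cells (flask) or 200 TCID50/6 × 10⁵ cells/well. Cells went into 10-fold serial compound dilutions in RPMI-1640 with 16% FBS, DEAE-dextran and IL-2, 5 days at 37 °C. Read-out was supernatant RT activity ([³H]TTP, poly(rA)·oligo(dT)). EC50 was taken by the median effect method.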

PBMC [2] = experiment: Inhibitory concentration was determined against PHA stimulated human peripheral blood mononuclear cells; format: functional, cell-based
In short: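 Uninfected PHA-stimulated PBM cells from healthy HIV/HBV-seronegative donors were isolated by Ficoll-Hypaque and seeded at 5 × 10⁴ cells/well. Cells were incubated 5 days at 37 °C with 10-fold serial dilutions. Read-out was MTT reduction at 570 nm after overnight dye and solubilization. IC50 was taken by median-effect analysis.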

CCRF-CEM = experiment: Inhibitory concentration against CEM cell line; format: functional, cell-based; conditions: Homo sapiens
In short: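 CEM T-lymphoblastoid cells in log phase, 2.5 × 10³ cells/well, were exposed to 10-fold serial dilutions for 4 days at 37 °C and 5% CO₂. MTT was added overnight, then solubilized, with absorbance read at 570 nm. IC50 was taken from median-effect analysis.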

Vero = experiment: Inhibitory concentration against uninfected Vero cells; format: functional, cell-based; conditions: Chlorocebus sabaeus
In short: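 Uninfected Vero cells in log phase, 5 × 10³ cells/well, were exposed to 10-fold serial drug dilutions for 3 days at 37 °C. Viability was read by MTT overnight, solubilized, at 570 nm. IC50 came from the median effect method.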

PBMC [3] = experiment: Effective concentration to inhibit HIV-1 activity in human peripheral blood mononuclear cells; format: functional, cell-based; in short: as §1
MT4 = experiment: In vitro effective concentration against HIV-1 in MT-4 cells; format: functional, cell-based; conditions: Homo sapiens
PBMC [4] = experiment: In vitro effective concentration against HBV in human peripheral blood mononuclear cells; format: functional, cell-based
PBMC [5] = experiment: (§2) In vitro effective concentration against […] wild type HIV-1 in human peripheral blood mononuclear cells; format: functional
In short: (§3)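 Molecular clones were used: wild-type HIV-1 xxBru and lamivudine-resistant HIV-1 M184Vpitt. Human PBM cells were infected in bulk for 1 h, then cultured in 10-fold serial compound dilutions with IL-2 for 5 days at 37 °C. Pelleted supernatant virus was assayed for RT activity, 2 h at 37 °C with [³H]TTP. EC50/EC90 came from median-effect analysis. Fold increase is M184V EC50 over xxBRU EC50.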

PBMC [6] = experiment: as §2; format: functional, cell-based; in short: as §3
PBMC [7] = experiment: Fold increase in ratio of EC50 against HIV-1 M184V to that of EC50 against HIV-1wild type; format: functional, Homo sapiens
In short: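 PHA-stimulated human PBM cells infected in bulk for 1 h with the molecular clones HIV-1 xxBru (wild type) or M184Vpitt, then added to 10-fold serial drug dilutions. Cultured 5 days at 37 °C. Supernatant virus was pelleted and its RT activity measured by [3H]TTP incorporation on poly(rA)·oligo(dT). EC50 by the median effect method; fold increase = EC50 M184V / EC50 xxBru.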

PBMC [8] = experiment: In vitro effective concentration against Lamivudine resistant HIV-1 mutant M184V in human peripheral blood mononuclear cells; format: functional
PBMC [9] = test system: PBMC

Structure (SMILES) | EC50 (PBMC [1]) [µM] | IC50 (PBMC [2]) [µM] | IC50 (CCRF-CEM) [µM] | IC50 (Vero) [µM] | EC50 (PBMC [3]) [µM] | further results
Nc1ccn([C@@H]2S[C@H](CO)C=C2F)c(=O)n1 | 1.3 | – | – | – | – | –
Cc1cn([C@@H]2C[C@H](CO)C=C2F)c(=O)[nH]c1=O | – | > 100 | > 100 | > 100 | > 100 | –
OC[C@H]1C=C(F)[C@@H](n2cnc3c(O)ncnc32)C1 | – | > 100 | 91.3 | > 100 | > 100 | –
Nc1nc2c(ncn2[C@H]2C=C[C@@H](CO)C2)c(=O)[nH]1 [CARBOVIR] | 0.55 | – | – | – | – | IC50 (MT4): 4.6 µM
Nc1nc(=O)n([C@@H]2O[C@H](CO)C=C2F)cc1F | 0.17 | – | – | – | – | EC50 (PBMC [4]): 0.22 µM
Nc1ccn([C@H]2C=C(F)[C@@H](CO)S2)c(=O)n1 | 0.12 | – | – | – | – | –
Cc1cn([C@H]2C[C@@H](CO)C=C2F)c(=O)[nH]c1=O | – | > 100 | > 100 | > 100 | > 100 | –
OC[C@@H]1C=C(F)[C@H](n2cnc3c(O)ncnc32)C1 | – | > 100 | > 100 | > 100 | > 100 | –
Nc1ncnc2c1ncn2[C@@H]1O[C@H](CO)C=C1F | 1.5 | – | – | – | – | EC50 (PBMC [4]): 1.7 µM
Nc1ccn([C@@H]2C[C@H](CO)C=C2F)c(=O)n1 | – | > 100 | > 100 | > 100 | > 100 | –
O=c1ccn([C@@H]2C[C@H](CO)C=C2F)c(=O)[nH]1 | – | > 100 | > 100 | > 100 | > 100 | –
Nc1ccn([C@@H]2O[C@H](CO)C=C2F)c(=O)n1 | 0.51 | – | – | – | – | EC50 (PBMC [4]): 0.8 µM
Nc1nc(O)c2ncn([C@H]3C[C@@H](CO)C=C3F)c2n1 | – | > 100 | > 100 | > 100 | > 100 | –
Cc1cn([C@H]2C[C@H](N=[N+]=[N-])[C@@H](CO)O2)c(=O)[nH]c1=O [ZIDOVUDINE] | – | > 100 | – | – | 0.0018 | –
Nc1nc(=O)n([C@H]2C=C(F)C(CO)O2)cc1F (single isomer, unassigned) | 0.82 | – | – | – | – | –
Nc1ncnc2c1ncn2[C@@H]1C[C@H](CO)C=C1F | 72.8 | > 100 | > 100 | > 100 | 72.8 | –
Nc1ccn([C@@H]2CS[C@H](CO)O2)c(=O)n1 [LAMIVUDINE] | – | – | – | – | – | EC90 (PBMC [5]): 0.25 µM; EC50 (PBMC [6]): 0.027 µM
Nc1ccn([C@H]2C[C@@H](CO)C=C2F)c(=O)n1 | – | > 100 | > 100 | > 100 | 37.7 | –
Nc1nc(O)c2ncn([C@@H]3C[C@H](CO)C=C3F)c2n1 | 37.8 | > 100 | > 100 | > 100 | 37.8 | –
Nc1ncnc2c1ncn2[C@H]1C[C@@H](CO)C=C1F | – | > 100 | > 100 | > 100 | 0.77 | EC90 (PBMC [5]): 8.34 µM; Fold increase (PBMC [7]): 98; EC90 (PBMC [8]): > 100 µM; EC50 (PBMC [9]): 75.3 µM; EC50 (PBMC [6]): 0.77 µM
Nc1nc(=O)n([C@H]2C=C(F)[C@@H](CO)S2)cc1F | 0.15 | – | – | – | – | –
O=c1ccn([C@H]2C[C@@H](CO)C=C2F)c(=O)[nH]1 | – | > 100 | > 100 | > 100 | > 100 | –
Nc1ncnc2c1ncn2[C@H]1C=C(F)C(CO)O1 (single isomer, unassigned) | 4.4 | – | – | – | – | –
